What all share (conditions): isolated protein
Series [1] concerns the target T1, Albumin (Homo sapiens, UniProt P02768). Briefly: Binding affinity to human serum albumin assessed as quenching constant at 310K by fluorescence spectroscopy. Type of series: ADME. The method, boiled down: (§1)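 Fatty-acid-free HSA, 1.5 × 10^-6 M in 0.1 M Tris-HCl pH 7.4 with 0.1 M NaCl, titrated with ligand from ethanol stock. Each addition equilibrated 5 min. Emission recorded 300–450 nm with excitation at 280 nm, at 300, 305 and 310 K. Constants taken from the linear low-concentration region of Stern-Volmer F0/F plots.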

For series [2], the target named is T1, Albumin. Kind of series: Binding affinity to human serum albumin assessed as free energy change at 305K by thermodynamic analysis.
Series [3] has as its target T1, Albumin. Kind of series: Binding affinity to human serum albumin assessed as binding constant at 300K by Stem-Volmer plot. It counts as ADME. The gist of the method:
(§2)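 Fatty-acid-free HSA, 1.5 × 10^-6 M in 0.1 M Tris-HCl pH 7.4 / 0.1 M NaCl, was titrated with ligand from ethanol stock and equilibrated 5 min per addition. Emission was read 300–450 nm (excitation 280 nm) at 300, 305 and 310 K. Binding constants came from the quenching data across these temperatures, and thermodynamic parameters from their temperature dependence.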

In series [4] the target is T1, Albumin. Kind of series: Binding affinity to human serum albumin assessed as quenching constant at 305K by fluorescence spectroscopy. It counts as ADME. The method, boiled down: as §1
Series [5] has as its target T1, Albumin. Briefly: Binding affinity to human serum albumin assessed as binding constant at 305K by Stem-Volmer plot. It counts as ADME. The gist of the method: as §2
Series [6] has as its target T1, Albumin. Briefly: Binding affinity to human serum albumin assessed as induction of protein conformational changes by measuring reduction in intensity along with red shift in peak 1 by three-dimensional fluorescence spectroscopy. Further details: scale not given: the % may be the effect or the level left; call rule not given here. The method, boiled down: (§3)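 3-D fluorescence of HSA at 1.5 × 10^-6 M, alone and with ligand at a 2:1 ligand/HSA molar ratio, in Tris-HCl pH 7.4 buffer. Excitation scanned 200–480 nm in 10 nm steps, with emission recorded 220–500 nm. Changes in intensity and position of peak 1 were compared.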

Series [7] addresses T1, Albumin. Briefly: Binding affinity to human serum albumin assessed as quenching constant at 300K by fluorescence spectroscopy. Type of series: ADME. The method, boiled down:
as §1

Series [8] concerns the target T1, Albumin. Kind of series: Binding affinity to human serum albumin assessed as binding constant at 310K by Stem-Volmer plot. Type of series: ADME. The method, boiled down: as §2
Series [9] concerns the target T1, Albumin. Briefly: Binding affinity to human serum albumin assessed as induction of protein conformational changes by synchronous fluorescence spectroscopy.
For series [10], the target named is T1, Albumin. Briefly: Binding affinity to human serum albumin assessed as Stem-Volmer quenching constant at 310K by fluorescence spectroscopy. Type of series: ADME. The gist of the method:
as §1

Series [11] deals with T1, Albumin. Kind of series: Binding affinity to human serum albumin assessed as enthalpy change at 300K by thermodynamic analysis. It counts as ADME. The method, boiled down:
as §2

In series [12] the target is T1, Albumin. Kind of series: Binding affinity to human serum albumin assessed as Stem-Volmer quenching constant at 300K by fluorescence spectroscopy. Type of series: ADME. The method, boiled down:
as §1

Series [13] addresses T1, Albumin. Briefly: Binding affinity to human serum albumin by UV-vis spectrophotometry. It counts as ADME. The method, boiled down: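 UV-vis absorption titration at room temperature in a 10 mm quartz cuvette. HSA was held at 1.5 × 10^-6 M while ligand was varied 0–18 × 10^-6 M, and absorbance change at 280 nm was followed. Spectra of ligand alone at 1.5 × 10^-6 M were also recorded.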

For series [14], the target named is T1, Albumin. Briefly: Binding affinity to human serum albumin assessed as Stem-Volmer quenching constant at 305K by fluorescence spectroscopy. It counts as ADME. The gist of the method: as §1
Series [15] addresses T1, Albumin. Kind of series: Binding affinity to human serum albumin assessed as free energy change at 310K by thermodynamic analysis.
Series [16] concerns the target T1, Albumin. Briefly: Binding affinity to human serum albumin assessed as free energy change at 300K by thermodynamic analysis.
In series [17] the target is T1, Albumin. Briefly: Binding affinity to human serum albumin assessed as induction of protein conformational changes by measuring reduction in intensity along with blue shift in peak 1 by three-dimensional fluorescence spectroscopy. More on the design: scale not given: the % may be the effect or the level left. The gist of the method: as §3

The record followed here is ChEMBL document CHEMBL3407398, “Comparison between loureirin A and cochinchinenin C on the interaction with human serum albumin” (Eur J Med Chem, 2015).

T1 sequence (P02768 whole entry): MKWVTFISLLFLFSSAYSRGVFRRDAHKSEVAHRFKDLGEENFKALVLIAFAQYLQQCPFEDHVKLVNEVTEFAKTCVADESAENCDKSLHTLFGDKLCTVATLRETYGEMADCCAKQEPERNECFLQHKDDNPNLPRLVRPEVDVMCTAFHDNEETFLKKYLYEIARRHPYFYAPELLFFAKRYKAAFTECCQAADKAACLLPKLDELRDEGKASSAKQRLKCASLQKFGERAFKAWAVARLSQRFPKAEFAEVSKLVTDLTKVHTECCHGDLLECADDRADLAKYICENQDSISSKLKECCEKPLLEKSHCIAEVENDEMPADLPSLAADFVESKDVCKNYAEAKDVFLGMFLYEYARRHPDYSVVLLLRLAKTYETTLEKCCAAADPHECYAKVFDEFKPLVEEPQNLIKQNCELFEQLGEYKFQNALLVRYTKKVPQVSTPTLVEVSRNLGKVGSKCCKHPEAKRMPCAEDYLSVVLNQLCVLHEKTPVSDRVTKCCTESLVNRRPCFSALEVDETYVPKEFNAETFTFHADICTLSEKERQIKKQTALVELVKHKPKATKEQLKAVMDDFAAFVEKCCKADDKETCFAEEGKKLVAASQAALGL

Regarding `COc1ccc(CCC(=O)c2ccc(O)cc2)c(OC)c1`, the Kq in series [1] was 6.24 ×10¹² /M/s; in series [4], 7.98 ×10¹² /M/s; in series [7], 9.85 ×10¹² /M/s. The deltaG in series [2] is -6.986 kcal/mol; in series [15], -6.977 kcal/mol; in series [16], -6.998 kcal/mol. In addition, the K in [3] is given as 12.91 ×10⁴ /M; in [5], 9.51 ×10⁴ /M; in series [8] it was 8.56 ×10⁴ /M. Also, the values for the Activity in series [6], in series [9] and in series [13] were 28%, “Active” and “Active”, respectively. The KSV in series [10] was determined as 6.24 ×10⁴ /M; in series [12] it was 9.85 ×10⁴ /M; in [14], 7.98 ×10⁴ /M. In series [11], the deltaH was -7.643 kcal/mol.
Regarding `COc1ccc(C(CCc2ccc(O)cc2OC)c2cc(CCC(=O)c3ccc(O)cc3)c(OC)cc2O)cc1` (configuration not stated) [COCHINCHINENIN C], the results for the Kq in series [1], in series [4] and in [7] were 12.15 ×10¹² /M/s, 14.95 ×10¹² /M/s and 17.69 ×10¹² /M/s, respectively. Moreover, the deltaG in series [2] was -7.33 kcal/mol; in series [15] it was -7.232 kcal/mol; in [16], -7.431 kcal/mol. Further, the values for the K in [3], in series [5] and in series [8] were 25.32 ×10⁴ /M, 18.62 ×10⁴ /M and 12.32 ×10⁴ /M, respectively. Moreover, the Activity in series [17] was 14%; in series [9], “Active”; in series [13], “Active”. The KSV in series [10] came out at 12.15 ×10⁴ /M; in [12], 17.69 ×10⁴ /M; in [14], 14.95 ×10⁴ /M. In addition, the deltaH in [11] was -13.37 kcal/mol.
